Screens from PubChem BioAssay.
Beta cell apopt: blocks beta cell apoptosis. 300,000 tested, 0.8% active. protection from apoptosis, % (concentration not given with the values). INS-1E cytokine-induced death, ATP luminescence, 48 h; percent of positive-control rescue, neutral wells zero. AID 435005;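 active = Every replicate reaches about 75%, or at least half do and their mean reaches it too, limit read from the data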;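 note: 0% = cytokine-treated negative control wells and 100% = positive control rescue; higher means more ATP so stronger rescue from cytokine killing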
XBP1 UPR activ: activators of adaptive arm of unfolded protein response (XBP1). activation, % at 20 µM. CHO-XBP1 luciferase reporter, IRE1-XBP1 UPR activation, luminescence; percent of tunicamycin response, DMSO as zero. 330,000 tested, 0.33% active. AID 463104;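 active = versus positive control, 20 µM dose yields 30% or more activation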;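 note: 100% = tunicamycin at 10 µg/mL and 0% = DMSO only wells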
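assay system = CHO-XBP1 luciferase reporter cells | amount = 1000 cells/well | buffer or medium = F12 plus 10% FBS | compound dosing = single point, 20 µM final compound, 1% DMSO | incubation = 16-18 h cell attachment at 37 °C, then 6 h compound exposure | detection = Steady-Glo luminescence read | controls = tunicamycin 10 µg/mL and vehicle-only wells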
T cruzi inh: blocks replication of Trypanosoma cruzi; T. cruzi beta-gal in NIH3T3, luminescence, 90 h; inhibition, % (test concentration not listed); 300,000 tested, 1.4% active;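 active = mean inhibition across valid replicates above about 55%, limit read from the data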;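 note: signal also drops with host cell toxicity which is not excluded here; 0% = plate median of DMSO wells and 100% = zero luminescence signal; higher percent means less beta-gal luminescence so fewer parasites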
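Assay system: NIH/3T3 fibroblasts plus reporter T. cruzi. Amount: NIH/3T3 cells, 5,000 per well. Buffer or medium: DMEM, 2% fetal bovine serum. Doses: compound pinned at 50 nL/well, DMSO. Schedule: ≥90 h infection period, 3 h prior cell attachment. Signal: luminescent β-galactosidase signal after 60 min lysis. Read-out: parasite load inhibition, %.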
Mdm2-MdmX inh: disrupts the human Mdm2-MdmX interaction. inhibition, % at 8 µM. 330,000 tested, 3% active. AID 485346. SaOS-2 split-luciferase Mdm2/MdmX complementation, luminescence;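 active = inhibition of at least 50% at 8 µM in the primary screen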
Target sequence (O15151 whole entry, looked up): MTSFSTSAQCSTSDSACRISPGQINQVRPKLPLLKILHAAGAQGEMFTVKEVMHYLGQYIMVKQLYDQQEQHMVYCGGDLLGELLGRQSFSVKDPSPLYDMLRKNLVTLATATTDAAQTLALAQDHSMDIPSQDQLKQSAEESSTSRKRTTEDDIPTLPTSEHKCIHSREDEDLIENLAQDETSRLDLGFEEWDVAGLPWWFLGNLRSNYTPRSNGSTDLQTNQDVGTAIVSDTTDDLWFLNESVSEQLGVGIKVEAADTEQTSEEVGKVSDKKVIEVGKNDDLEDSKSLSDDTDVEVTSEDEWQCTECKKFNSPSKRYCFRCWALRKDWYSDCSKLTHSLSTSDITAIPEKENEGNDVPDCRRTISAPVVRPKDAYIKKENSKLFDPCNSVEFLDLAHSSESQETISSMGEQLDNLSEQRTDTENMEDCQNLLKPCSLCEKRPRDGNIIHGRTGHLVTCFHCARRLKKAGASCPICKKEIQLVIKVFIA
Target sequence (Q00987 whole entry, looked up): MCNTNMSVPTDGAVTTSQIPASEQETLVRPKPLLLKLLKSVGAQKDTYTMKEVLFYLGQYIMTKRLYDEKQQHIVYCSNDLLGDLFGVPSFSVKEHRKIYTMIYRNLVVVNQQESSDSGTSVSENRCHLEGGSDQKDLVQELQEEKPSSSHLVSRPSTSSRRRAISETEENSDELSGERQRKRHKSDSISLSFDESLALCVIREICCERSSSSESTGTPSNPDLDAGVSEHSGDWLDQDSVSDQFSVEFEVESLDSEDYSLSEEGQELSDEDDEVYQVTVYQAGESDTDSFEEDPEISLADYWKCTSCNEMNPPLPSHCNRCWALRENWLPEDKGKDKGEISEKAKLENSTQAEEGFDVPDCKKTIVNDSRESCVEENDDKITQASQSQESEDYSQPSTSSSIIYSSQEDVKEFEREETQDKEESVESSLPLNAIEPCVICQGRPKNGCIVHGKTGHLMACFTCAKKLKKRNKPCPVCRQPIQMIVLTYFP
CHOP UPR activ: activators of apoptotic arm of unfolded protein response (CHOP). CHO-CHOP luciferase reporter, UPR activation, luminescence; percent of tunicamycin response over DMSO baseline. 330,000 tested, 0.34% active. activation, % at 10 µM;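 active = at 10 µM dose, activation of 40% or more, normalized to positive control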;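 note: 100% = tunicamycin at 10 µg/mL and 0% = DMSO alone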
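System: CHO CHOP reporter cells. Amount: 500 cells per well. Buffer or medium: F12 medium, 10% FBS. Compound dosing: one dose, 10 µM in 0.5% DMSO. Incubation: 6 h compound exposure at 37 °C after overnight seeding. Technique: Steady-Glo luciferase luminescence. Benchmarks: tunicamycin and DMSO controls.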
CSC inhib: cancer stem cell inhibition; cancer stem cell-like cells viability, luminescence; inhibition, % at 7.5 µM; 300,000 tested, 1.1% active; AID 2717; in the data active = inhibition above about 75%; tested in HMLE shEcad cells
Mdm2 MdmX conf: human Mdm2/MdmX binding inhibition, confirmed | inhibition, % at 8 µM | AID 489028 | shares compounds with Mdm2-MdmX inh | luminescent assay | 10,000 tested, 55% active; in the data active = inhibition above about 40%
Full FLuc ctr: inhibits full-length luciferase, flagging false Mdm2/MdmX hits. SaOS-2 full-length luciferase counterscreen, luminescence. inhibition, % at 8 µM. AID 504607. 6,200 tested, 77% active. shares compounds with Mdm2-MdmX inh;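 active = mean inhibition at 8 µM reaching about 37%, which flags the compound as non-specific, limit read from the data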;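 note: p53-null SaOS-2 cells with luciferase driven by a doxycycline-inducible promoter; compound on cells about two nights before reading with doxycycline added after day one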
Numbers without * were called inactive; . = not tested or not shown; ! = a repeat was not active. A selection: hits, their analogues and other compounds. The true share with any hit is near 5%.

SMILES | Beta cell apopt | XBP1 UPR activ | T cruzi inh | Mdm2-MdmX inh | CHOP UPR activ | CSC inhib | Mdm2 MdmX conf | Full FLuc ctr
O=C1/C(=C\c2ccccc2)SC(=S)N1CCC(=O)N1CCCCC1CCO (stereo not drawn) | -48.0 | -2.5 | -2.5 | 72.1* | 3.1 | -7.2 | 3.1 | .
COc1ccccc1NC(=O)N(Cc1ccco1)Cc1cc2cc(C)cc(C)c2[nH]c1=O | 6.8 | -3.0 | 29.9 | 53.1* | -1.0 | 0.2 | 37.0 | .
CC(C)(C)c1ccc(S(=O)(=O)N2CCN(c3ncccn3)CC2)cc1 | . | -1.4 | 16.7 | 4.9 | -0.5 | -6.8 | . | .
CCCn1cnc2c(=S)nc(N)[nH]c21 | -3.7 | -3.1 | -11.5 | 3.1 | -0.2 | -0.7 | . | .
CN(C)S(=O)(=O)c1ccc(C(=O)NNC(=O)C23CC4CC(CC(C4)C2)C3)cc1 | -8.5 | 0.5 | . | -26.8 | -2.1 | 2.2 | . | .
O=C(CCc1ccccc1)NC1(Cc2ccccc2)CCN(CCc2cccs2)C1=O (stereo not drawn) | -0.2 | -3.0 | . | 21.9 | 2.0 | -16.7 | . | .
COC(=O)c1cn(NC(=O)c2cc([N+](=O)[O-])ccc2F)c(=O)c2ccccc12 | -21.2 | -2.5 | 40.2 | 83.1* | -1.1 | 42.0 | 75.9* | 53.7*
CCCNC(=O)COC(=O)/C(C#N)=C/c1cc(C)n(CCC)c1C | 5.4 | -2.5 | 5.8 | 0.7 | 1.2 | . | . | .
O=c1[nH]c(C2CCCN(S(=O)(=O)c3ccc(F)cc3)C2)nc2c1nnn2Cc1ccc(F)cc1 (stereo not drawn) | 6.4 | 1.8 | 3.8 | 8.8 | -1.6 | -9.3 | . | .
COc1ccc(O)c(-c2cc(-c3cccc(Br)c3)n[nH]2)c1 | 22.8 | 0.5 | -4.1 | -65.3 | 7.7 | -18.4 | . | .
CC(C)c1ccc(/C=C2\SC(=S)N(CCC(=O)N3CCCCC3CCO)C2=O)cc1 (stereo not drawn) | -28.8 | -10.2 | -9.9 | 61.7* | -7.6 | 28.5 | 50.3* | 29.9
COc1ccc(Nc2oc(COc3ccc(OC)cc3)nc2C#N)cc1 | . | 2.6 | 22.0 | 63.2* | -0.4 | 15.6 | 80.0* | 59.3*
CCOC(=O)c1ccc(-c2ccc(C3Nc4ccccc4C(=O)N3O)o2)cc1 (stereo not drawn) | 6.7 | -1.2 | 16.4 | 72.4* | 1.0 | -3.9 | 62.5* | 58.0*
Cc1ccc(CN2CCC(c3cc(-c4ccc(Cl)cc4)n[nH]3)CC2)cc1 | 50.7 | 0.2 | 44.1 | 64.0* | 1.2 | 30.4 | 36.1 | 74.0*
CCC[C@H]1COCCS(=O)(=O)N1Cc1ccc(Br)cc1 | -2.5 | 0.5 | 8.8 | 20.5 | 1.3 | 1.4 | . | .
Cc1ccc(OCc2ccc(C(=O)Nc3cc(C)on3)o2)c([N+](=O)[O-])c1 | 2.4 | -2.2 | 7.2 | -2.4 | 1.9 | -0.6 | . | .
O=C(COC(=O)c1cccc([N+](=O)[O-])c1)Nc1ccc(Cl)cn1 | -3.9 | -1.5 | -4.3 | -14.7 | 0.7 | . | . | .
CC1CNCCN1S(=O)(=O)c1cccc2cnccc12 (stereo not drawn) | -2.0 | -7.3 | 9.5 | 54.9*! | 0.1 | -14.2 | 24.8 | .
Cc1ccc(C(C)C)c(OCC(=O)Nc2ccc3c(c2)nc(CCN2CCCCC2)n3C)c1 | 52.6 | 1.5 | 35.4 | 99.0* | 2.0 | 13.8 | 82.2* | 59.8*
Cc1nc(NC(=O)c2ccc(-c3cc4ccccc4oc3=O)cc2)ccc1Br | 10.9 | -0.4 | -6.7 | 75.6* | 1.3 | 11.9 | 28.9 | 77.5*
COc1ccc(OCC(=O)N2CCN(c3nnc(-c4ccc(C)cc4)c4ccccc34)CC2)cc1 | 33.4 | -4.7 | 2.9 | 28.2 | 4.7 | 6.7 | . | .
OC(CNCCc1ccccc1)COc1ccc(OCC(O)CNCCc2ccccc2)cc1 (stereo not drawn) | 2.6 | 3.9 | 41.5 | 98.6* | 4.3 | 14.5 | 75.7* | 47.0*
CN(C)S(=O)(=O)c1ccc(N2CCCC2)c(C(=O)Nc2nc(-c3cc(F)ccc3F)cs2)c1 | -0.9 | 8.6 | 22.6 | 54.8* | -0.3 | 22.7 | 47.3* | 47.5*
C=CCn1cc(/C=C/c2cc[n+](C)cc2)c2ccccc21 | 79.9* | -3.8 | 55.0* | 65.5* | 1.1 | 25.6 | 42.1* | 76.2*
Cn1cc([N+](=O)[O-])c(C(=O)Nc2nccs2)n1 | 0.6 | -5.5 | -30.7 | 57.2* | 1.2 | 26.7 | 16.6 | .
SMILES | Beta cell apopt | XBP1 UPR activ | T cruzi inh | Mdm2-MdmX inh | CHOP UPR activ | CSC inhib | Mdm2 MdmX conf | Full FLuc ctr
CCc1ccc2nc(N(CCN(C)C)C(=O)/C=C/c3cccs3)sc2c1 | 7.7 | 3.5 | 12.2 | 51.2* | -0.4 | 66.1 | 20.9 | .
CCc1c(C)nc2c(-c3ccccc3OC)c(C)[nH]n2c1=O | -2.3 | -4.1 | -6.2 | 18.5 | 0.4 | -10.9 | . | .
N#Cc1ccc(OCC(O)CN2CCN(CC(O)COc3ccc(C#N)cc3)CC2)cc1 (stereo not drawn) | -3.1 | -0.8 | 10.7 | 11.9 | 0.2 | 3.5 | . | .
CCCCn1c(SCc2c(C)noc2C)nc2cc(S(N)(=O)=O)ccc21 | -16.9 | -3.9 | 4.5 | 75.5* | -1.1 | -15.5 | 59.5* | 61.6*
Cc1cc(OCc2cn3cccnc3n2)ccc1Cl | -5.5 | 2.1 | -8.3 | -32.1 | 1.4 | 8.7 | . | .
COc1ccc(-c2cc(=O)oc3c(C)c(OCC(=O)Nc4cccnc4)ccc23)cc1 | -1.6 | -0.9 | -1.7 | 51.4* | 4.6 | 30.9 | -7.3 | .
COc1ccc(Oc2ccc(/C=C/C(=O)c3cccc(OC)c3)cc2[N+](=O)[O-])cc1 | -7.4 | 14.0 | -7.1 | 96.7* | 32.2 | . | 18.6 | 26.2
CCOC(=O)[C@@H]1[C@H]2COc3cc(OC)ccc3[C@@H]2N2C(=O)N(c3cccc(C)c3)C(=O)[C@]12C | -0.3 | -2.6 | . | -5.4 | 0.6 | -7.1 | . | .
CCOc1ccc(S(=O)(=O)N2CCN(CN3C(=O)CC4(CCCC4)C3=O)CC2)cc1 | . | 0.4 | . | -13.0 | -0.6 | . | . | .
CCc1ccc(OCC(=O)N/N=C\c2ccco2)c([N+](=O)[O-])c1 | -5.5 | 2.8 | -1.6 | -27.0 | 7.9 | -11.5 | . | .
Cc1ccsc1-c1nc(C(N)=O)c2[nH]c(=O)n(-c3ccc(Cl)cc3)c2n1 | 0.2 | -2.3 | -3.4 | 97.0* | 6.8 | 1.2 | 11.9 | .
C=CCn1c(=O)[nH]c2nc3cc(N=CN(C)C)c(C)cc3nc2c1=O | -0.4 | -1.8 | -14.7 | 6.8 | -0.9 | 5.6 | . | .
CN(c1ccc(C(=O)NCc2ccncc2)cc1)S(=O)(=O)c1ccc(Cl)cc1 | -0.3 | -4.8 | -3.4 | 17.4 | 0.1 | 6.3 | . | .
